Activity calls are given as the source filed them. No cut-off for these calls is given here.
Key:
[1] = test system: LNCaP; experiment: Antiproliferative activity against human LNCaP cells after 72 hrs by MTS assay; type: functional, cell-based
In short: (§1)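 Cells seeded at 2000 per well, exposed to varying compound concentrations for 72 h. Viability read by MTS assay. IC50 values are means of two separate experiments, each run in triplicate.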

[2] = test system: DU-145; experiment: Antiproliferative activity against human DU145 cells after 72 hrs by MTS assay; type: functional, cell-based; conditions: DU-145, 72 h; in short: as §1
[3] = test system: PC-3; experiment: Antiproliferative activity against human PC3 cells after 72 hrs by MTS assay; type: functional, cell-based; conditions: PC-3, 72 h; in short: as §1
[4] = test system: MCF7; experiment: Antiproliferative activity against human MCF7 cells after 72 hrs by MTS assay; type: functional, cell-based; conditions: MCF7, 72 h; in short: as §1
[5] = target: Signal transducer and activator of transcription 3 (Homo sapiens) (UniProt P40763); experiment: Inhibition of STAT3 binding to DNA
Chain of Signal transducer and activator of transcription 3 (Homo sapiens) (P40763 whole entry): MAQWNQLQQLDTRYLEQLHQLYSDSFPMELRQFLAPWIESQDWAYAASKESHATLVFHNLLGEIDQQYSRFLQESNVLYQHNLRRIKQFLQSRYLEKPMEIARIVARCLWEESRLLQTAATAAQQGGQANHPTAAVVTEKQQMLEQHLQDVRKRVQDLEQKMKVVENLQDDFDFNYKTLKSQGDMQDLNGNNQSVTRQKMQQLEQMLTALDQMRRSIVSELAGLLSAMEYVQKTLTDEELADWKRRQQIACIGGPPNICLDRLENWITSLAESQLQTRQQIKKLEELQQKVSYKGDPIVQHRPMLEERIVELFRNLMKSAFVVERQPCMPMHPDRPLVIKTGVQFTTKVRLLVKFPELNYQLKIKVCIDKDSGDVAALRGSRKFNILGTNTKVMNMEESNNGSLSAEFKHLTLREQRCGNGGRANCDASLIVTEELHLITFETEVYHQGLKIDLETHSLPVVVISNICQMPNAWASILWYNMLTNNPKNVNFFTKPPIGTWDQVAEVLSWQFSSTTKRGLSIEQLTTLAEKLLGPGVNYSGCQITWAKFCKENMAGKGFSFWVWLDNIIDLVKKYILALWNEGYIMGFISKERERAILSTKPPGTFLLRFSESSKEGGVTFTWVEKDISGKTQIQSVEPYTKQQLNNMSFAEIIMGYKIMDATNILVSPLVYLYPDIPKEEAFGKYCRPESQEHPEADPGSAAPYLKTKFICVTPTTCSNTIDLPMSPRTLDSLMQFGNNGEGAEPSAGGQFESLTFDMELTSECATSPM

| Structure (SMILES) | IC50 [1] | IC50 [2] | IC50 [3] | IC50 [4] | Activity [5] |
| --- | --- | --- | --- | --- | --- |
| COc1cccc2c1C(=O)c1c(C(C)=O)cccc1C2=O | > 100 µM | > 100 µM | > 100 µM |  |  |
| CC(=O)c1cccc2c1C(=O)c1c(O)cccc1C2=O | 31.5 µM | 31.5 µM | 32.4 µM |  |  |
| COc1cccc2c1C(=O)c1cccc(C(C)=O)c1C2=O | > 100 µM | > 100 µM | > 100 µM |  |  |
| CC(=O)c1cccc2c1C(=O)c1cccc(O)c1C2=O | 34.1 µM | 16.2 µM | 13.4 µM | 88.5 µM |  |
| C[C@@H]1CC(=O)c2c(ccc3c2C(=O)c2cccc(O)c2C3=O)C1 [OCHROMYCINONE] |  | 12.2 µM | 18.7 µM | 124 µM | Active |

— ChEMBL document CHEMBL1141610, “Design, synthesis, and studies of small molecule STAT3 inhibitors” (Bioorg Med Chem Lett, 2008)
